Tests used:
Hepatitis C virus [1] = assay: Inhibition of HCV subtype 1b NS5B Cdelta21 RNA dependent RNA polymerase expressed in Escherichia coli JM109 assessed as inhibition of [alpha32P]CTP incorporation after 1 hr by scintillation assay; design: species or system Hepatitis C virus subtype 1b; conditions: JM 109, 1 h
Hepatitis C virus [2] = assay: Antiviral activity against HCV infected in human hepatoma cells; assay type: functional, organism-based, Hepacivirus hominis
[3] = AUC (0 to 24 hrs) in rat at 10 mg/kg, po; assay type: ADME, organism-based; design: time < 24 hr, dose 10 mg/kg, route oral; conditions: plasma
Cytochrome P450 2C19 [4] = molecular target: T1, Cytochrome P450 2C19 (Homo sapiens, UniProt P33261); assay: Inhibition of CYP2C19 preincubated prior to substrate addition; assay type: ADME
[5] = Drug uptake in rat liver at 10 mg/kg, po after 6 hrs; assay type: ADME, organism-based; design: dose 10 mg/kg, route oral; conditions: read-out: Drug uptake
Method in brief: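 Rats dosed orally at 10 mg/kg; liver tissue concentration measured 6 h after dosing, reported in ng/g.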

Cytochrome P450 2C9 [6] = molecular target: T2, Cytochrome P450 2C9 (Homo sapiens, UniProt P11712); assay: Inhibition of CYP2C9 co-incubated with substrate; assay type: ADME
Cytochrome P450 3A4 [7] = molecular target: T3, Cytochrome P450 3A4 (Homo sapiens, UniProt P08684); assay: Inhibition of CYP3A4 co-incubated with substrate; assay type: ADME
Cytochrome P450 2D6 [8] = molecular target: T4, Cytochrome P450 2D6 (Homo sapiens, UniProt P10635); assay: Inhibition of CYP2D6 co-incubated with substrate; assay type: ADME
[9] = Permeability from apical to basal side of human Caco2 cells; assay type: ADME, cell-based; conditions: Caco-2, read-out: permeability
Cytochrome P450 2D6 [10] = molecular target: T4, Cytochrome P450 2D6; assay: Inhibition of CYP2D6 preincubated prior to substrate addition; assay type: ADME
Cytochrome P450 2C9 [11] = molecular target: T2, Cytochrome P450 2C9; assay: Inhibition of CYP2C9 preincubated prior to substrate addition; assay type: ADME
Cytochrome P450 3A4 [12] = molecular target: T3, Cytochrome P450 3A4; assay: Inhibition of CYP3A4 preincubated prior to substrate addition; assay type: ADME
[13] = AUC (0 to 24 hrs) in dog at 2 mg/kg, po; assay type: ADME, organism-based, Canis lupus familiaris; design: time < 24 hr, dose 2 mg/kg, route oral; conditions: plasma
[14] = Clearance in human hepatocytes assessed per million cells; assay type: ADME, cell-based, Hepatocyte; conditions: read-out: CLH
Cytochrome P450 2C19 [15] = molecular target: T1, Cytochrome P450 2C19; assay: Inhibition of CYP2C19 co-incubated with substrate; assay type: ADME
[16] = molecular target: Voltage-gated inwardly rectifying potassium channel KCNH2 (Homo sapiens, UniProt Q12809); assay: Inhibition of human ERG at 10 uM by efflux assay
Chain of Voltage-gated inwardly rectifying potassium channel KCNH2 (Q12809 whole entry): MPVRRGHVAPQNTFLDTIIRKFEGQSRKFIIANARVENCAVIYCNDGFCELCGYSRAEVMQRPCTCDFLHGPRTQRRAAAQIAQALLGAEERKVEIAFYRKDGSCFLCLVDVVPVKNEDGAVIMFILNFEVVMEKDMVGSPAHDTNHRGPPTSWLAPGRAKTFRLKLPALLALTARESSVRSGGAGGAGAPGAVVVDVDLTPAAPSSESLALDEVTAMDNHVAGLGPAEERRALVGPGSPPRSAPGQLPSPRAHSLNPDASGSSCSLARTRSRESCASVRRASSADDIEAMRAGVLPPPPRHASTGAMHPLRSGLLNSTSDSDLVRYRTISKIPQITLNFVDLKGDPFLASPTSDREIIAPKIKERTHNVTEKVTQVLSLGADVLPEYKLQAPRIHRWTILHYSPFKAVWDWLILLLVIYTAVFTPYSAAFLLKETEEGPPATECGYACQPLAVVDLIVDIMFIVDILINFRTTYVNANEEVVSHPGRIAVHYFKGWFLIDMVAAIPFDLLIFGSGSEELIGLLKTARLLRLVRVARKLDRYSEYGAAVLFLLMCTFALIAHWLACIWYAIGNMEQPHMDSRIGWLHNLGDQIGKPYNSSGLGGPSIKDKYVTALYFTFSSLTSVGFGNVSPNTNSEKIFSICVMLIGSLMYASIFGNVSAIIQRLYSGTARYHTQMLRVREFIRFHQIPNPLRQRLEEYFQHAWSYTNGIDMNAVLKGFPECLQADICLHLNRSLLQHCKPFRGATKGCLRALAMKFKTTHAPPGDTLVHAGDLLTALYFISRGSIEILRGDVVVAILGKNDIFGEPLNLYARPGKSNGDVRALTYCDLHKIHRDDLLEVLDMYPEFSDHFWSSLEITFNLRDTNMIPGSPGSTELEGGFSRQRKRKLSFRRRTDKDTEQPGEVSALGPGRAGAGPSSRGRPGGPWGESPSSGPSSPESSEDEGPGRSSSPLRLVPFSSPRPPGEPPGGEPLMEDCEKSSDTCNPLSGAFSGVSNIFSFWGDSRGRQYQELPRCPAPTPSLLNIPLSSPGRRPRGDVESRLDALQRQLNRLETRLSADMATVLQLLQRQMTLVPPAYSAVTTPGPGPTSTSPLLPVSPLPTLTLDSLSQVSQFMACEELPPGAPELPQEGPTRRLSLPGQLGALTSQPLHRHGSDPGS

T1 sequence (P33261 whole entry): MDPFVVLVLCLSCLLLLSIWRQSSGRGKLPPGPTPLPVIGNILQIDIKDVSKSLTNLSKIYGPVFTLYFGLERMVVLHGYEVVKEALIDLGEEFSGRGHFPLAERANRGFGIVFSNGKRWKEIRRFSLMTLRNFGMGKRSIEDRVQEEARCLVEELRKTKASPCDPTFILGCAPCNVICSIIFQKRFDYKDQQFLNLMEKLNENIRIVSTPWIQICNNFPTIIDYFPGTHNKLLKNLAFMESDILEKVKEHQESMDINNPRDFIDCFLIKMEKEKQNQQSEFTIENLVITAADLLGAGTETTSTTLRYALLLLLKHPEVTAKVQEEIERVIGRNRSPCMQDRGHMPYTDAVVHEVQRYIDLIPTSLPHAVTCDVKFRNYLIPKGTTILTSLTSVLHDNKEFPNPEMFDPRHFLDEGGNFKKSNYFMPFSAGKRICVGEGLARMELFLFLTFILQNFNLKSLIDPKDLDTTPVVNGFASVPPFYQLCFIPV
T2 sequence (P11712 whole entry): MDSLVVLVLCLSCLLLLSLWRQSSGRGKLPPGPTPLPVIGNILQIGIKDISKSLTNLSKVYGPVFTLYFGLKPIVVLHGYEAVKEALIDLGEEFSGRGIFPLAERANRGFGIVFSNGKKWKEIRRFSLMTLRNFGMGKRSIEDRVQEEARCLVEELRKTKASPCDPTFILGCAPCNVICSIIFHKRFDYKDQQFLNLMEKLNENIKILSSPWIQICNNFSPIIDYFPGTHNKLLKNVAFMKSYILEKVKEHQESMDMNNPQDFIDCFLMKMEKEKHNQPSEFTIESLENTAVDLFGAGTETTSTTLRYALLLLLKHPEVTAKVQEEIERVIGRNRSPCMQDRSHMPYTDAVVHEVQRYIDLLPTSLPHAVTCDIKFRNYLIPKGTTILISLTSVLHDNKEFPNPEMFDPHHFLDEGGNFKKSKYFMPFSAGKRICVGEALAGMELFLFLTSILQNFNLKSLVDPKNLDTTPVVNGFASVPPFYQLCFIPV
T4 sequence (P10635 whole entry): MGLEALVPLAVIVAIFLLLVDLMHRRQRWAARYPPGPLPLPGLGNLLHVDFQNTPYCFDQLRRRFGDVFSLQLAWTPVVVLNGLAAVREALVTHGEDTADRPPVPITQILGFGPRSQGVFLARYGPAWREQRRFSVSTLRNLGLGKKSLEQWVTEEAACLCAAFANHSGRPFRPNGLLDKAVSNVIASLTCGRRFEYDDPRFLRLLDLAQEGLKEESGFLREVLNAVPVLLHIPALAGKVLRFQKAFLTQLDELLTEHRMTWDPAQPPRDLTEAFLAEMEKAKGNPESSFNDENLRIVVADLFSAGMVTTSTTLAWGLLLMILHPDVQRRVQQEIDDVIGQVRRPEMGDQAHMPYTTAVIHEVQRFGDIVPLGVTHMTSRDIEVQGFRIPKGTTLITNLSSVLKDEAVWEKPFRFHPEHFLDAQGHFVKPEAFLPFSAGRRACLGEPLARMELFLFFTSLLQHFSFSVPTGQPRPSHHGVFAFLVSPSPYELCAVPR
T3 sequence (P08684 whole entry): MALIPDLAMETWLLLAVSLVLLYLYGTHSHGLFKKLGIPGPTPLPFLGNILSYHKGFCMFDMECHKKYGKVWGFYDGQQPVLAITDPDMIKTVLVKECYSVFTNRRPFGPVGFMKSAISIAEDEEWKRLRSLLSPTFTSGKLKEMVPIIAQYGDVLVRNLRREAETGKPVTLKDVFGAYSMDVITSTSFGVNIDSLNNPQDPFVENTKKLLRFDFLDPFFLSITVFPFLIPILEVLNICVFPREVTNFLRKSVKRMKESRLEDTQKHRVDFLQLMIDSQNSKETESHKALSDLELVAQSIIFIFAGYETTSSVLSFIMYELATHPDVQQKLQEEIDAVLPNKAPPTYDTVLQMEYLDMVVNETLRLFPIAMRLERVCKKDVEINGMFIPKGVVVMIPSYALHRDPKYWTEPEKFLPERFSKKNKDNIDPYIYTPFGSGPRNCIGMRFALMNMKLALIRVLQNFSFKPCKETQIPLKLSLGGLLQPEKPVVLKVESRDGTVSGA

SMILES	IC50 (Hepatitis C virus [1])	EC50 (Hepatitis C virus [2])	AUC(0-t) at 24 h [3]	further results
Nc1cc(Cn2c(C(=O)O)c(-c3ccc[nH]c3=O)c3cc(Cl)ccc32)ccn1	0.053 µM			
O=C(O)c1c(-c2ccc[nH]c2=O)c2cc(C(F)(F)F)ccc2n1Cc1ccc(F)cc1F	0.025 µM	0.1 µM		
Nc1cc(Cn2c(C(=O)O)c(-c3ccc[nH]c3=O)c3cc(C(F)(F)F)ccc32)ccn1	0.017 µM	0.1 µM	< 0.1 µM·h	
O=C(O)c1c(-c2ccccc2F)c2cc(Cl)ccc2n1Cc1ccccc1		> 100 µM		
CCOc1ccc2c(c1)c(-c1ccc[nH]c1=O)c(C(=O)O)n2Cc1cc(F)ccc1F	0.079 µM	0.1 µM		
O=C(O)c1c(-c2ccc[nH]c2=O)c2cc(Br)ccc2n1Cc1cc(F)ccc1F	0.003 µM	0.1 µM		
CCc1ccc2c(c1)c(-c1ccc[nH]c1=O)c(C(=O)O)n2Cc1cc(F)ccc1F	0.004 µM	0.1 µM		
Nc1cc(Cn2c(C(=O)O)c(-c3ccc[nH]c3=O)c3c(Cl)c(Cl)ccc32)ccn1	0.75 µM	0.1 µM		
Nc1cc(Cn2c(C(=O)O)c(-c3ccc[nH]c3=O)c3c(Br)cccc32)ccn1	4 µM	0.1 µM		
Nc1cc(Cn2c(C(=O)O)c(-c3ccc[nH]c3=O)c3cc(Cl)c(Cl)cc32)ccn1	0.047 µM	0.1 µM		
Nc1cc(Cn2c(C(=O)O)c(-c3ccc[nH]c3=O)c3cc(Br)ccc32)ccn1	0.047 µM	0.1 µM		
Nc1cc(Cn2c(C(=O)O)c(-c3ccc[nH]c3=O)c3cc(-c4cccc(=O)[nH]4)ccc32)ccn1	7 µM	0.1 µM		
Nc1cc(Cn2c(C(=O)O)c(-c3ccc[nH]c3=O)c3cc(C4CC4)ccc32)ccn1	0.065 µM	0.1 µM		
CS(=O)(=O)c1ccc2c(c1)c(-c1ccc[nH]c1=O)c(C(=O)O)n2Cc1ccnc(N)c1	1.4 µM	0.1 µM		
CC(=O)c1ccc2c(c1)c(-c1ccc[nH]c1=O)c(C(=O)O)n2Cc1ccnc(N)c1	0.33 µM	0.1 µM		
C#Cc1ccc2c(c1)c(-c1ccc[nH]c1=O)c(C(=O)O)n2Cc1ccnc(N)c1	0.048 µM	0.1 µM		
Nc1cc(Cn2c(C(=O)O)c(-c3ccc[nH]c3=O)c3cc(O)ccc32)ccn1	> 20 µM	0.1 µM		
Nc1cc(Cn2c(C(=O)O)c(-c3ccc[nH]c3=O)c3cc(OC(F)(F)F)ccc32)ccn1	0.016 µM	0.1 µM		
COc1ccc(Cn2c(C(=O)O)c(-c3ccc[nH]c3=O)c3cc(C(F)(F)F)ccc32)cc1	0.025 µM	0.1 µM		
O=C(O)c1c(-c2ccc[nH]c2=O)c2cc(C(F)(F)F)ccc2n1Cc1ccc(OC(F)F)cc1	0.067 µM	0.1 µM		
Cc1ccccc1Cn1c(C(=O)O)c(-c2ccc[nH]c2=O)c2cc(C(F)(F)F)ccc21	0.009 µM	0.1 µM		
O=C(O)c1c(-c2ccc[nH]c2=O)c2cc(C(F)(F)F)ccc2n1Cc1ccccc1F	0.009 µM	0.1 µM		
Cc1ccc(Cn2c(C(=O)O)c(-c3ccc[nH]c3=O)c3cc(C(F)(F)F)ccc32)c(C)c1	0.016 µM	0.1 µM		
Cc1cccc(Cn2c(C(=O)O)c(-c3ccc[nH]c3=O)c3cc(C(F)(F)F)ccc32)c1F	0.005 µM	0.1 µM		
O=C(O)c1c(-c2ccc[nH]c2=O)c2cc(C(F)(F)F)ccc2n1Cc1cc(F)ccc1F	0.004 µM	0.1 µM		

SMILES	IC50 (Hepatitis C virus [1])	EC50 (Hepatitis C virus [2])	AUC(0-t) at 24 h [3]	further results
NC(=O)c1ccc(F)c(Cn2c(C(=O)O)c(-c3ccc[nH]c3=O)c3cc(C(F)(F)F)ccc32)c1	0.007 µM	0.1 µM		
O=C(O)c1c(-c2ccc[nH]c2=O)c2cc(OC(F)(F)F)ccc2n1Cc1cc(F)ccc1F	0.024 µM	0.1 µM		
COc1ccc2c(c1)c(-c1ccc[nH]c1=O)c(C(=O)O)n2Cc1cc(F)ccc1F	0.015 µM	0.1 µM		
CC/C=C/c1ccc2c(c1)c(-c1ccc[nH]c1=O)c(C(=O)O)n2Cc1cc(F)ccc1F	0.15 µM	0.1 µM		
Cc1ccc2c(c1)c(-c1ccc[nH]c1=O)c(C(=O)O)n2Cc1cc(F)ccc1F	0.008 µM	1.1 µM		
O=C(O)c1c(-c2ccc[nH]c2=O)c2cc(CC(F)(F)F)ccc2n1Cc1cc(F)ccc1F	0.008 µM	0.1 µM		
CC(C)(C)c1ccc2c(c1)c(-c1ccc[nH]c1=O)c(C(=O)O)n2Cc1cc(F)ccc1F	0.008 µM	0.1 µM		
CC1(c2ccc3c(c2)c(-c2ccc[nH]c2=O)c(C(=O)O)n3Cc2cc(F)ccc2F)CC1	0.009 µM	0.1 µM		
Cc1ccc2c(c1)c(-c1ccc[nH]c1=O)c(C(=O)NS(C)(=O)=O)n2Cc1cc(F)ccc1F	0.007 µM	0.49 µM	22 µM·h	
CCS(=O)(=O)NC(=O)c1c(-c2ccc[nH]c2=O)c2cc(C)ccc2n1Cc1cc(F)ccc1F	0.01 µM	0.2 µM	11 µM·h	
Cc1ccc2c(c1)c(-c1ccc[nH]c1=O)c(C(=O)NS(=O)(=O)C(C)C)n2Cc1cc(F)ccc1F	0.007 µM	0.09 µM	6.8 µM·h	
Cc1ccc2c(c1)c(-c1ccc[nH]c1=O)c(C(=O)NS(=O)(=O)C1CC1)n2Cc1cc(F)ccc1F	0.006 µM	0.09 µM	9.1 µM·h	
CCc1ccc2c(c1)c(-c1ccc[nH]c1=O)c(C(=O)NS(C)(=O)=O)n2Cc1cc(F)ccc1F	0.006 µM	0.15 µM	72 µM·h	
CCc1ccc2c(c1)c(-c1ccc[nH]c1=O)c(C(=O)NS(=O)(=O)CC)n2Cc1cc(F)ccc1F	0.006 µM	0.08 µM	4.6 µM·h	
CCc1ccc2c(c1)c(-c1ccc[nH]c1=O)c(C(=O)NS(=O)(=O)C(C)C)n2Cc1cc(F)ccc1F	0.005 µM	0.1 µM	0.8 µM·h	
CCc1ccc2c(c1)c(-c1ccc[nH]c1=O)c(C(=O)NS(=O)(=O)C1CC1)n2Cc1cc(F)ccc1F	0.003 µM	0.06 µM	12 µM·h	
O=C(NS(=O)(=O)C1CC1)c1c(-c2ccc[nH]c2=O)c2cc(C(F)(F)F)ccc2n1Cc1cc(F)ccc1F	0.003 µM	0.05 µM	4.8 µM·h	
CC(C)(C)c1ccc2c(c1)c(-c1ccc[nH]c1=O)c(C(=O)NS(=O)(=O)C1CC1)n2Cc1cc(F)ccc1F	0.006 µM	0.05 µM	8 µM·h	
CC1(c2ccc3c(c2)c(-c2ccc[nH]c2=O)c(C(=O)NS(=O)(=O)C2CC2)n3Cc2cc(F)ccc2F)CC1	0.006 µM	0.6 µM	11 µM·h	
O=C(NS(=O)(=O)C1CC1)c1c(-c2ccc[nH]c2=O)c2cc(CC(F)(F)F)ccc2n1Cc1cc(F)ccc1F	0.007 µM	0.23 µM	0.67 µM·h	
Cc1cc2c(-c3ccc[nH]c3=O)c(C(=O)NS(=O)(=O)C3CC3)n(Cc3cc(F)ccc3F)c2cc1F	0.008 µM	0.02 µM	14 µM·h	IC50 (Cytochrome P450 2C19 [4]): > 20 µM; concentration at 6 h [5]: 5850 ng/g; IC50 (Cytochrome P450 2C9 [6]): > 20 µM; IC50 (Cytochrome P450 3A4 [7]): > 20 µM; IC50 (Cytochrome P450 2D6 [8]): > 20 µM; Papp A→B [9]: 3.5 ×10⁻⁶ cm/s; IC50 (Cytochrome P450 2D6 [10]): > 20 µM; IC50 (Cytochrome P450 2C9 [11]): > 20 µM; IC50 (Cytochrome P450 3A4 [12]): > 20 µM; AUC(0-t) at 24 h [13]: 8 µM·h; hepatocyte CLint [14]: < 1 µL/min/1e6 cells; IC50 (Cytochrome P450 2C19 [15]): > 20 µM; inhibition (INH) [16]: Not Active
Cc1cc2c(-c3ccc[nH]c3=O)c(C(=O)NS(=O)(=O)C3CC3)n(Cc3cc(F)ccc3F)c2cc1Cl	0.005 µM	0.15 µM		
Cc1cc2c(-c3ccc[nH]c3=O)c(C(=O)NS(=O)(=O)C3CC3)n(Cc3cc(F)ccc3F)c2cc1C(F)(F)F	0.007 µM	0.28 µM	0.69 µM·h	
O=C(NS(=O)(=O)C1CC1)c1c(-c2ccc[nH]c2=O)c2cc(C(F)(F)F)c(F)cc2n1Cc1cc(F)ccc1F	0.007 µM	0.28 µM		
CCc1cc2c(-c3ccc[nH]c3=O)c(C(=O)NS(=O)(=O)C3CC3)n(Cc3cc(F)ccc3F)c2cc1F	0.005 µM	0.06 µM	6.4 µM·h	

Source: ChEMBL document CHEMBL2010765, “Structure-activity relationship (SAR) development and discovery of potent indole-based inhibitors of the hepatitis C virus (HCV) NS5B polymerase” (J Med Chem, 2012)
